ChEMBL document CHEMBL1914307, “Small molecular CD4 mimics as HIV entry inhibitors” (Bioorg Med Chem, 2011)

Legend:
PM1 = test: Induction of gp120 conformational change in R5 tropic Human immunodeficiency virus 1 subtype B isolate JR-FL infected in human PM1 cells assessed as binding of anti-HIV1 mAb 4C11 measuring mean fluorescence intensity at 100 uM preincubated for 15 mins by FACS analysis using antibody staining (reference value: 14.94 fluorescence intensity); format: cell-based
How it was run: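 Env-expressing PM1 cells were pretreated with the CD4 mimic, then stained with the CD4-induced anti-envelope mAb 4C11 at 4 °C for 15 min. Cells were washed in PBS and detected with FITC-conjugated goat anti-human IgG. The read-out was flow cytometry on gated PM1 cells, giving the mean fluorescence intensity of 4C11. Anti-human CD19 served as the control antibody. Data are representative of at least two independent experiments.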

[1] = Cytotoxicity against mock-infected human PM1 cells expressing CCR5 by WST-8 assay; format: cell-based
How it was run: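 Viability of mock-infected PM1/CCR5 cells determined by WST-8; CC50 = concentration reducing viability by half; mean of at least three independent experiments.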

[2] = Selectivity index, ratio of CC50 for mock-infected human PM1 cells expressing CCR5 to IC50 for R5 tropic HIV1 YTA infected in human TZM-bl cells; format: functional
How it was run: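 SI calculated as CC50 (WST-8 viability, mock-infected PM1/CCR5 cells) divided by IC50 (beta-galactosidase reduction after single-round YTA infection of TZM-bl cells).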

[3] = tested on: Human immunodeficiency virus 1; test: Antiviral activity against R5 tropic HIV1 YTA infected in human TZM-bl cells assessed as beta-galactosidase activity preincubated for 15 mins before infection measured after 2 days by single-round assay using luminometry; format: functional, organism-based; settings: Human immunodeficiency virus 1, YTA
How it was run: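 Single-round infection of TZM-bl cells with R5 YTA virus; beta-galactosidase read as relative light units; IC50 = concentration giving 50% reduction vs virus control wells; mean of at least three independent experiments.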

[4] = tested on: Human immunodeficiency virus 1; test: Antiviral activity against HIV1 infected in human PM1 cells expressing CCR5 assessed as inhibition of virus-induced cytopathogenicity by multi-round assay; format: functional, organism-based; settings: Human immunodeficiency virus 1, PM1
How it was run: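 HIV-1-induced cytopathogenicity measured in PM1/CCR5 cells over multiple rounds of infection; IC50 from inhibition of cytopathic effect; mean of at least three independent experiments.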

[5] = Ratio of compound CC50 to NBD-556 CC50 for mock-infected human PM1 cells expressing CCR5 by WST-8 assay; format: ADME, cell-based

Row | Structure (SMILES) | Flu intensity (PM1) | CC50 [1] [µM] | Ratio CC50/IC50 [2] | IC50 [3] [µM] | IC50 [4] [µM] | selectivity ratio [5]
1 | O=C(Nc1ccc(Cl)cc1)C(=O)NC1CCNCC1 | 20.5 | 51 | 7.3 | 7 | – | –
2 | O=C(Nc1ccc(Cl)cc1)C(=O)NC1CC2(CCCCC2)NC2(CCCCC2)C1 (configuration not stated) | 22.2 | 120 | 176 | 0.68 | 0.56 | 4
3 | NC(=S)N1CCC(NC(=O)C(=O)Nc2ccc(Cl)cc2)CC1 | 20.2 | 42 | 7.6 | 5.5 | – | –
4 | Cc1ccc(NC(=O)C(=O)NC2CC(C)(C)NC(C)(C)C2)cc1 | – | 260 | 31 | 8.4 | – | –
5 | O=C(Nc1ccc(Cl)cc1)C(=O)NC1CCN(C(=O)Nc2ccccc2)CC1 | – | 6.2 | 0.56 | 11 | – | –
6 | NC(=O)N1CCC(NC(=O)C(=O)Nc2ccc(Cl)cc2)CC1 | 16 | 310 | 37 | 8.3 | – | –
7 | CC1(C)CC(NC(=O)C(=O)Nc2ccc(Cl)cc2)CC(C)(C)N1 | 23.1 | 35 | 57 | 0.61 | 0.9 | –
8 | N=C(N)N1CCC(NC(=O)C(=O)Nc2ccc(Cl)cc2)CC1.O=C(O)C(F)(F)F | 20.9 | 72 | 12 | 6.1 | – | –
9 | O=C(Nc1ccc(Cl)cc1)C(=O)Nc1ccc(Br)cc1 | – | > 500 | – | > 100 | – | –
10 | O=C(NCCc1ccccn1)C(=O)Nc1ccc(Cl)cc1 | 15.4 | 480 | 24 | 19.8 | – | –
11 | O=C(Nc1ccc(Cl)cc1)C(=O)Nc1ccc(Cl)cc1 | – | > 500 | – | > 100 | – | –
12 | O=C(Nc1ccc(Cl)cc1)C(=O)NC1CCN(C(=O)c2ccccc2)CC1 | 17.8 | – | – | 5.1 | – | –
13 | O=C(Nc1ccc(F)cc1)C(=O)Nc1ccc(Cl)cc1 | 15.2 | > 500 | >160 | 3.1 | – | –
